Active and inactive are the calls of the source. The rule behind the calls is not given here. Some results are limits rather than exact numbers.

The term IC50 denotes the midpoint of a concentration-inhibition curve. One may read the Tmax as the time from dosing to the highest level. By Cmax is commonly meant the highest concentration seen after dosing.

Data set [1] addresses T1, 17-beta-hydroxysteroid dehydrogenase type 2 (Homo sapiens, UniProt P37059).
T1 sequence (P37059 whole entry): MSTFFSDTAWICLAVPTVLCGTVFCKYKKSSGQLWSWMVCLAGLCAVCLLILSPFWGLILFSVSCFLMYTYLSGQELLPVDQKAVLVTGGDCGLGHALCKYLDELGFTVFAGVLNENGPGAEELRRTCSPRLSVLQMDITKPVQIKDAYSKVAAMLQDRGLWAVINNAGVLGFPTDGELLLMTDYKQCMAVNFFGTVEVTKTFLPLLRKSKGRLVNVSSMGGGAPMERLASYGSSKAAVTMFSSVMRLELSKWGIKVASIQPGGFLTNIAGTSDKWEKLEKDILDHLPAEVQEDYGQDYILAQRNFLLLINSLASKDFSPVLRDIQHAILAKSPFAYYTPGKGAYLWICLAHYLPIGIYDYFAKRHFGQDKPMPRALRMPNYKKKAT
In words: Inhibition of human placental 17betaHSD2 by radiodetection assay. In outline: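 Microsomal fraction from fresh human placenta (pellet after homogenisation and centrifugation). Incubated 20 min at 37 °C with NAD+ 1500 μM and unlabeled E2 plus [2,4,6,7-3H]E2 (500 nM final) in phosphate buffer 50 mM with 20% glycerol and 1 mM EDTA, 1% DMSO. Stopped with HgCl2 and ether-extracted. Substrate and product separated by HPLC with radiodetection. Mean of three determinations.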

The target of data set [2] is T2, 17-beta-hydroxysteroid dehydrogenase type 1 (Homo sapiens, UniProt P14061).
T2 sequence (P14061 whole entry): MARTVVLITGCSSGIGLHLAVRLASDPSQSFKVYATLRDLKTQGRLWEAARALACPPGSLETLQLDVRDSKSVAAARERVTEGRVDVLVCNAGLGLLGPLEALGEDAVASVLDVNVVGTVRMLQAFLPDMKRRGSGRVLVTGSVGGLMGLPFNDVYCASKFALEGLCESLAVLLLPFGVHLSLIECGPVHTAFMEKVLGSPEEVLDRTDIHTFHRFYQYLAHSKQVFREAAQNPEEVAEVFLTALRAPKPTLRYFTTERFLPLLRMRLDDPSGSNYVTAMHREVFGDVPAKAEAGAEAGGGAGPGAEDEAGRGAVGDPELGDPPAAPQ

In another data set the target is Cytochrome P450 3A4 (Homo sapiens, UniProt P08684). Description: Inhibition of human hepatic CYP3A4. The class given is ADME. The gist of the method: (§1)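 Tested with commercial P450 inhibition kits, used following the manufacturer's instructions. Values reported as IC50.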
The next data set has as its target Cytochrome P450 2C19 (Homo sapiens, UniProt P33261). In words: Inhibition of human hepatic CYP2C19. It counts as ADME. The gist of the method:
as §1

The target of a further data set is Cytochrome P450 2D6 (Homo sapiens, UniProt P10635). In words: Inhibition of human hepatic CYP2D6. The class given is ADME. In outline:
as §1

For a further data set, the system named is Rattus norvegicus. In words: AUC (0 to infinity) in Wistar rat at 10 mg/kg, po. The following applies: in vivo. More on the design: time infinity, dose 10 mg/kg, route oral. It counts as ADME, organism-based, Plasma. In outline:
(§2)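 Male Wistar rats (300-330 g), jugular-vein cannulated under ketamine/xylazine anaesthesia, sampled while freely moving. Oral cassette dosing by feeding needle to four rats at 10 mg/kg in labrasol/water (1:1), 5 mL/kg. Blood taken at 0, 1, 2, 3, 4, 6, 8, 10 and 24 h postdose; plasma frozen at -20 °C and quantified by HPLC-MS/MS.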

Data set [3] in a line: Tmax in Wistar rat at 10 mg/kg, po. It counts as ADME, organism-based. More on the design: dose 10 mg/kg, route oral. The note with it: in vivo. The gist of the method:
as §2

The nature of data set [4]: Cmax in Wistar rat at 10 mg/kg, po. It counts as ADME, organism-based. More on the design: dose 10 mg/kg, route oral. The following applies: in vivo. In outline:
as §2

Another data set has as its system T47D. In words: […] in human T47D cells assessed as inhibition of E2 formation in presence of E1.
For data set [5], the target named is T3, Estrogen receptor (Homo sapiens) (UniProt P03372).
T3 sequence (whole entry): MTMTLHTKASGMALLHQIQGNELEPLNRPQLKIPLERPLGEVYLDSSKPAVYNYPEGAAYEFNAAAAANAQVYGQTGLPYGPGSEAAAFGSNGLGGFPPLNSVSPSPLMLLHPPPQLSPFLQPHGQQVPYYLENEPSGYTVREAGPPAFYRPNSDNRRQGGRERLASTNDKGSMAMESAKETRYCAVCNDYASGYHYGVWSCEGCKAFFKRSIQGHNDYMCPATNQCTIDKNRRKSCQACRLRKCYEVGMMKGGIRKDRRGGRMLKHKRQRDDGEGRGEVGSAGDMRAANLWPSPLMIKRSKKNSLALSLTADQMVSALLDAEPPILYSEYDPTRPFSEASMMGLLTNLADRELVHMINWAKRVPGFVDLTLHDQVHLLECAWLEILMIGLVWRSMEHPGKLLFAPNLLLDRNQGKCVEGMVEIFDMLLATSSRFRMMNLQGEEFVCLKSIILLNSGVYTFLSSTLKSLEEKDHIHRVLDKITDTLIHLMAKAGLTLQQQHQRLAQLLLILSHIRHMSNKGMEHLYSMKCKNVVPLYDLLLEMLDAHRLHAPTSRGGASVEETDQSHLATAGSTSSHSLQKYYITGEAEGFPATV
Description: Agonist activity at ER in human T47D cells assessed as stimulation of cell proliferation. It counts as functional, cell-based. The gist of the method:
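T-47D cells grown 48 h in phenol red-free RPMI 1640 with 5% DCC-FCS, insulin and supplements, then exposed to test compound at 100 nM final (1% ethanol) for 8 days. Medium and additive renewed every 2-3 days. E2 0.1 nM served as positive control, ethanol as negative. Viability read by MTT at 590 nm. Stimulation was expressed relative to E2-induced proliferation, mean of ≥3 independent experiments.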

Data set [6] in a line: Terminal half life in Wistar rat at 10 mg/kg, po. It counts as ADME, organism-based. More on the design: dose 10 mg/kg, route oral. The following applies: in vivo, read-out: beta t1/2 (converted). In outline:
as §2

Sequence of Cytochrome P450 2D6 (P10635 whole entry): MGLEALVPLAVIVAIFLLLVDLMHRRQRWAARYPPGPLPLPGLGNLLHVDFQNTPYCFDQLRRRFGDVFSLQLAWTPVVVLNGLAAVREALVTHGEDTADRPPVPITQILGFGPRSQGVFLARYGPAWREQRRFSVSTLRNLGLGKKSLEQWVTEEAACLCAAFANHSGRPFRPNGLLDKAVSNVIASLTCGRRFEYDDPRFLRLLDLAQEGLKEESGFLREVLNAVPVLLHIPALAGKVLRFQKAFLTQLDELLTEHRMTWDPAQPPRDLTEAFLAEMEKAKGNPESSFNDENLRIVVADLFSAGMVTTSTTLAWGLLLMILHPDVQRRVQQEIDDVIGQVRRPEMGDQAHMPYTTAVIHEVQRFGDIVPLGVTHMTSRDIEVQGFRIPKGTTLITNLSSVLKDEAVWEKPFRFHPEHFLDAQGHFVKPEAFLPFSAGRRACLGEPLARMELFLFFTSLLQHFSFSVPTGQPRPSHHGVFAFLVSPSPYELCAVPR
Sequence of Cytochrome P450 2C19 (P33261 whole entry): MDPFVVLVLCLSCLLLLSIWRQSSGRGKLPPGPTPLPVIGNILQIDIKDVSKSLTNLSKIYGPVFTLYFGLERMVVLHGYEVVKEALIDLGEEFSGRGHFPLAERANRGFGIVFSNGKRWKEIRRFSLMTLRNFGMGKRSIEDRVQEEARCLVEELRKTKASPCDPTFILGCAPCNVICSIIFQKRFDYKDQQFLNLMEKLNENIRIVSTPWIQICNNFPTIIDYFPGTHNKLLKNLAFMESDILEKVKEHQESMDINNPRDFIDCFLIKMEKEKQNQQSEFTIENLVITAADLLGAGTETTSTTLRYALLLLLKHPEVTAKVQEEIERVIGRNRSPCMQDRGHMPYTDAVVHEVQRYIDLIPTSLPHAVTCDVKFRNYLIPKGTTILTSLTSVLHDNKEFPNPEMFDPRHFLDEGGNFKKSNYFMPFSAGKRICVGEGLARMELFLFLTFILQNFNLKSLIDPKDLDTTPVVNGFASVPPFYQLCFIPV
Sequence of Cytochrome P450 3A4 (P08684 whole entry): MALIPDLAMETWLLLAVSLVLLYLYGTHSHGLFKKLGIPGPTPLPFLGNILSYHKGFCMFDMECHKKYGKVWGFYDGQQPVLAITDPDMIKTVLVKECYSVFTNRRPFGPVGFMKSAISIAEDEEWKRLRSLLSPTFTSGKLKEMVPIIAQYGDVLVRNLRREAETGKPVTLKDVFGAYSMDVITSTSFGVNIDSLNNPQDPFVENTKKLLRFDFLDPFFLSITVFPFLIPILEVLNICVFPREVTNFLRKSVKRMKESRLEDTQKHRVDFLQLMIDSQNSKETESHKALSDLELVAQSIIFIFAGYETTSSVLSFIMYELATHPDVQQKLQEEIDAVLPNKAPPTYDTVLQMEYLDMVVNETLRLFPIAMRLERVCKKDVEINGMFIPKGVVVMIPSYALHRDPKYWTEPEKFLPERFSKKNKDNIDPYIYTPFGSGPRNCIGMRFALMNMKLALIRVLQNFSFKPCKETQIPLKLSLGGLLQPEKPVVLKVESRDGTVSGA

For the compound `Oc1cccc(-c2ccc(-c3ccc(F)c(O)c3)cc2)c1`, the IC50 in data set [1] came to 253 nM; in data set [2] it was 51 nM.
With `Cc1cc(O)cc(-c2ccc(-c3ccc(O)cc3)s2)c1`, the IC50 in [1] came out at 2580 nM; in [2], 629 nM.
In the same order, the values of `Oc1cccc(-c2ccc(-c3ccc(O)c(F)c3)cc2)c1` are 872 nM and 123 nM.
Consider `Cc1cc(-c2ccc(-c3cccc(O)c3)s2)ccc1O`, for which the IC50 on Cytochrome P450 3A4 was 500 nM; at Cytochrome P450 2C19, 940 nM; against Cytochrome P450 2D6, more than 1500 nM; in the data set on T47D, 426 nM; in data set [2], 46 nM. For the same compound, in the data set with Rattus norvegicus, the AUC was 12275 ng/mL. In data set [3], the time of peak concentration (Tmax) is 4 h. In data set [4], this compound gave a Cmax of 905 ng/mL. Besides, the result in data set [5] was inactive. In addition, in [6], the half-life is 3.8 h.
Consider `Oc1cccc(-c2ccc(-c3ccc(F)cc3)s2)c1`, for which, in [1], it took 3650 nM to reach half-maximal inhibition (IC50).
`O=C(/C=C/c1cc(-c2ccc(-c3cccc(O)c3)s2)ccc1O)Nc1ccccc1`: the IC50 is 468 nM in [1] and 427 nM in data set [2].
In [2], `Oc1cccc(-c2cc(-c3ccccc3)c(-c3cccc(O)c3)s2)c1` showed an IC50 of 493 nM.
`Oc1cccc(-c2cc(-c3ccc(O)c(F)c3)cs2)c1`: the figures for the IC50 in data set [1] and in data set [2] were 510 nM and 64 nM, respectively.
Turning to `Oc1ccc(-c2cc(-c3cccc(O)c3)c(-c3cccc(O)c3)s2)cc1`, in data set [2], the IC50 was more than 1000 nM.
Take `Oc1cc(-c2ccc(-c3ccc(O)c(F)c3)s2)ccc1F`: the half-inhibitory concentration (IC50) in data set [1] came to 218 nM; in data set [2], 17 nM.
With `Oc1cccc(-c2ccc(-c3ccc(O)c(-c4ccccc4)c3)s2)c1`, the IC50 in data set [2] was more than 5000 nM.
Consider `Cc1cc(-c2csc(-c3cccc(O)c3)c2)ccc1O`, for which the IC50 on Cytochrome P450 3A4 was more than 1500 nM; at Cytochrome P450 2C19 it was 1500 nM; on Cytochrome P450 2D6, more than 1500 nM; with T47D, 362 nM; in [2], 64 nM.
`CS(=O)(=O)NCc1cccc(-c2ccc(-c3cccc(O)c3)s2)c1` registered an IC50 in [2] of more than 1000 nM.
Still for that read-out and setting: under `Cc1cc(-c2cnc(-c3cccc(O)c3)s2)ccc1O` stands 143 nM.
On to `CCOC(=O)/C=C/c1cc(-c2ccc(-c3cccc(O)c3)s2)ccc1O`, for which the IC50 came to 502 nM in [1] and 130 nM in [2].
On to `Oc1cccc(-c2ccc(-c3cccc(F)c3)s2)c1`, for which, in [1], half-maximal inhibition (IC50) was put at 1820 nM.
In the case of `Cc1ccc(-c2ccc(-c3ccc(O)cc3)s2)cc1O`, the IC50 in data set [2] is more than 5000 nM.
Turning to `Oc1cccc(-c2cc(-c3cccc(O)c3)c(-c3cccc(O)c3)s2)c1`, the IC50 in data set [1] is 188 nM; in data set [2], 119 nM.
Regarding `Oc1cccc(-c2ccc(-c3ccc(F)c(F)c3)s2)c1`, the IC50 in [1] turned out to be 2640 nM; in data set [2], 780 nM.
For `Oc1ccc(-c2ccc(-c3ccc(F)c(O)c3)s2)cc1`, the IC50 in [1] stood at 183 nM; in [2] it was 113 nM.
Consider `O=C(CCc1cc(-c2ccc(-c3cccc(O)c3)s2)ccc1O)Nc1ccccc1`, for which the IC50 in data set [1] was found to be 982 nM; in [2], 620 nM.
In the case of `Oc1cc(F)cc(-c2ccc(-c3ccc(O)c(F)c3)s2)c1`, the figures for the IC50 in data set [1] and in data set [2] were 227 nM and 29 nM, respectively.
`N#Cc1ccc(-c2ccc(-c3cccc(O)c3)s2)cc1` came in with an IC50 in data set [2] of more than 1000 nM.
Take `Oc1ccc(-c2ccc(-c3cc(O)cc(F)c3)s2)cc1`: the IC50 in data set [1] was found to be 463 nM; in data set [2] it was 42 nM.
Turning to `Nc1ccc(-c2ccc(-c3cccc(O)c3)s2)cc1`, in data set [2], the IC50 is more than 5000 nM.
On to `Oc1cccc(-c2ccc(-c3cc(F)c(O)c(F)c3)s2)c1`, for which the values for the IC50 in data set [1] and in data set [2] were 312 nM and 56 nM, respectively.
`Oc1cccc(-c2ccc(-c3ccc(S)cc3)s2)c1` came in with an IC50 in [2] of more than 5000 nM.
Turning to `Oc1ccc(-c2ccc(-c3ccc(O)c(O)c3)s2)cc1`, the IC50 in data set [2] was more than 5000 nM.
Turning to `Cc1cc(-c2ccc(-c3cccc(O)c3)cc2)ccc1O`, the IC50 is 1250 nM in [1] and 171 nM in [2].
Take `Oc1cccc(-c2ccc(-c3ccc(O)c(F)c3)s2)c1`: the IC50 is 820 nM on Cytochrome P450 3A4; 1500 nM at Cytochrome P450 2C19; more than 1500 nM on Cytochrome P450 2D6; 282 nM in the data set with T47D; 8 nM in [2]. Moreover, the AUC in the data set on Rattus norvegicus amounted to 19407 ng/mL. Moreover, in [3], the Tmax is 8 h. This compound had a Cmax in data set [4] of 1390 ng/mL. Moreover, the half-life in [6] was 2.7 h.
The compound `CS(=O)(=O)Nc1cccc(-c2ccc(-c3cccc(O)c3)s2)c1` yielded an IC50 in data set [1] of 1570 nM.
`Cc1ccc(S(=O)(=O)NCc2cccc(-c3ccc(-c4cccc(O)c4)s3)c2)cc1`: the figures for the IC50 in data set [1] and in data set [2] were 276 nM and 350 nM, respectively.
The corresponding values for `Oc1cccc(-c2ccc(-c3ccc(O)c(C(F)(F)F)c3)s2)c1` are 97 nM and 38 nM.
As to `Cc1cc(-c2cccc(O)c2)sc1-c1cccc(O)c1`, the IC50 was determined as 856 nM in data set [1] and 567 nM in [2].
In turn, `Oc1cccc(-c2ccc(-c3ccc(O)c(O)c3)s2)c1` returned an IC50 in [2] of 402 nM.

For the origin of these results see ChEMBL document CHEMBL1154625, “New insights into the SAR and binding modes of bis(hydroxyphenyl)thiophenes and -benzenes: influence of additional substituents on 17beta-hydroxysteroid dehydrogenase type 1 (17beta-HSD1) inhibitory activity and selectivity” (J Med Chem, 2009).
